Laboratory results as given in ChEMBL document CHEMBL4017544 (J Med Chem, 2017).
pIC50: −log10 of the molar value. The source made the active and inactive calls. The calls are words filed in the database; no cut-off is given here.

What was measured:
[1] = target: Kelch-like ECH-associated protein 1 (Homo sapiens) (UniProt Q14145); assay: Inhibition of Keap1/Nrf2 (unknown origin) interaction transfected in HEK293 cells assessed as upregulation of HO-1 mRNA expression at 200 to 1000 nM after 48 hrs by quantitative RT-PCR analysis; assay type: cell-based
Outline: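 HEK293 cells (ATCC; high-glucose DMEM, 10% FBS) were treated in triplicate for 48 h. For the reporter read-out, cells were transfected with an ARE-dependent luciferase plasmid and luciferase activity was measured. For mRNA, total RNA was extracted with TRIzol and reverse transcribed, and target transcripts were quantified by qRT-PCR relative to GAPDH using the 2−ΔΔCt method. Three independent experiments, mean ± SD.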

Mus musculus [2] = assay: Renoprotective activity in db/db mouse assessed as reduction of fibrosis in glomeruli at 1 to 2 mg/kg, ip administered trice per week for 12 consecutive weeks measured at 11 weeks post dose by H/E-staining based microscopic analysis; assay type: functional, organism-based
Outline: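 Male db/db mice, 8 weeks old, were randomized and dosed i.p. three times weekly for 12 weeks (vehicle: 5% Tween-80 in 0.9% saline; n = 6 per group). Kidneys were fixed in 4% PFA and paraffin-embedded. 5 μm sections were stained with HE, PAS or Masson's trichrome and examined at ×400.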

[3] = target: T1, Inhibitor of nuclear factor kappa-B kinase subunit beta (Homo sapiens) (UniProt O14920); assay: Inhibition of IKKbeta (unknown origin) transfected in HEK293 cells assessed as reduction in TNFalpha-induced upregulation of iNOS mRNA expression at 200 to 1000 nM administered 6 hrs after TNFalpha stimulation measured for 24 hrs by quantitative RT-PCR analysis; assay type: cell-based
T1 sequence (whole entry): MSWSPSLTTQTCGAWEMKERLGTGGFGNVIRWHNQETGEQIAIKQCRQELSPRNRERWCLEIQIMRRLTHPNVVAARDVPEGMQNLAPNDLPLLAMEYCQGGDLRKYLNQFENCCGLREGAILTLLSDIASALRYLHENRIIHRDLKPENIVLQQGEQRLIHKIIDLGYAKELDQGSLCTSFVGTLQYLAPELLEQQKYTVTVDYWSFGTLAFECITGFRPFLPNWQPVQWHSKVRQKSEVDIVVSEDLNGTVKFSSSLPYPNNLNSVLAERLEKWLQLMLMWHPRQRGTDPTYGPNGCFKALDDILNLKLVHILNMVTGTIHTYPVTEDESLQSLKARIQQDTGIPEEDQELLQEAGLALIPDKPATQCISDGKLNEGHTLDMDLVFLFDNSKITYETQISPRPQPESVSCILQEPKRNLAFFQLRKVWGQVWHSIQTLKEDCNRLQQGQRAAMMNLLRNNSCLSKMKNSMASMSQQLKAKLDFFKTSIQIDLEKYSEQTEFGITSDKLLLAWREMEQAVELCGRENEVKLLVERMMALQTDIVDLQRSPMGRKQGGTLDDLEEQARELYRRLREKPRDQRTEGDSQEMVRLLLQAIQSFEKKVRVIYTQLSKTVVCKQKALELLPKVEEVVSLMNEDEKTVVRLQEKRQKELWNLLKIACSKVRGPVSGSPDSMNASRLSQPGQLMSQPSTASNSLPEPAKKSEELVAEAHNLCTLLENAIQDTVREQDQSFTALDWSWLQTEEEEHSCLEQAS
Outline: (§1)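 HEK293 cells pretreated with TNF-α (10 ng/mL) for 6 h, then given compound at 200 or 1000 nM for 24 h, in triplicate; iNOS, COX2 and MCP-1 mRNA relative to GAPDH by quantitative RT-PCR, 2−ΔΔCt method; mean ± SD from three experiments.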

[4] = target: T1, Inhibitor of nuclear factor kappa-B kinase subunit beta (Homo sapiens); assay: Inhibition of IKKbeta (unknown origin) transfected in HEK293 cells assessed as reduction in TNFalpha-induced upregulation of MCP1 mRNA expression at 200 to 1000 nM administered 6 hrs after TNFalpha stimulation measured for 24 hrs by quantitative RT-PCR analysis; assay type: cell-based; outline: as §1
[5] = AUC (0 to infinity) in Sprague-Dawley rat at 10 mg/kg, iv measured up to 24 hrs by LC-MS/MS analysis; assay type: ADME, organism-based; design: dose 10 mg/kg, route intravenous, time infinity; settings: in vivo
Outline: (§2)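 Rats dosed intravenously at 10 mg/kg; blood drawn from suborbital vein at 0, 2, 5, 15, 30, 60 min and 1.5, 2, 4, 6, 8, 12, 24 h; plasma levels by LC-MS/MS; parameters from concentration–time profiles, mean ± SD, n = 3.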

[6] = Volume of distribution at steady state in Sprague-Dawley rat at 10 mg/kg, iv measured up to 24 hrs by LC-MS/MS analysis; assay type: ADME, organism-based; settings: in vivo, read-out: Vdss
Outline: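 Rats received a single 10 mg/kg i.v. dose. Blood was drawn from the suborbital vein at 0, 2, 5, 15, 30 and 60 min and at 1.5, 2, 4, 6, 8, 12 and 24 h, and plasma was analyzed by LC-MS/MS. n = 3, mean ± SD.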

[7] = Cmax in Sprague-Dawley rat at 10 mg/kg, iv measured up to 24 hrs by LC-MS/MS analysis; assay type: ADME, organism-based; design: dose 10 mg/kg, route intravenous; settings: in vivo; outline: as §2
H9c2 = assay: Cytotoxicity against rat H9c2 cells assessed as reduction in cell viability after 24 hrs by MTT assay; assay type: cell-based; settings: H9c2, 24 h
Outline: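 HEK293 or H9C2 cells grown in high-glucose DMEM with 10% FBS, exposed to compound for 24 h; viability by MTT, IC50 calculated.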

[8] = target: T1, Inhibitor of nuclear factor kappa-B kinase subunit beta (Homo sapiens); assay: Inhibition of IKKbeta (unknown origin) transfected in HEK293 cells assessed as reduction in TNFalpha-induced upregulation of iNOS protein expression at 200 to 1000 nM administered 6 hrs after TNFalpha stimulation measured for 24 hrs by Western blot method; assay type: cell-based
Outline: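 HEK293 cells pretreated with TNF-α (10 ng/mL) for 6 h, then given compound at 200 or 1000 nM for 24 h, in triplicate; nuclear and cytosolic p65, iNOS and COX2 protein by western blot; mean ± SD from three experiments.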

Mus musculus [9] = assay: Anti-diabetic nephropathic activity in db/db mouse assessed as reduction in urinary albumin at 0.65 mg/kg, ip administered trice per week for 12 consecutive weeks measured at 24 hrs post 11 week administration; assay type: functional, organism-based
Outline: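 Male db/db mice, 8 weeks old, randomized; ip vehicle (5% Tween-80 in 0.9% saline) or drug three times weekly for 12 weeks, n = 6 per group. After 11 weeks, 24 h urine collected for volume, albumin and creatinine, with UACR calculated; blood then sampled for plasma BUN and uric acid. Mean ± SD, one-way ANOVA with Tukey test.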

Mus musculus [10] = assay: Renoprotective activity in db/db mouse assessed as reduction in loss of foot processes at 0.65 mg/kg, ip administered trice per week for 12 consecutive weeks measured at 11 weeks post dose by TEM microscopic analysis; assay type: functional, organism-based
Outline: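 Male db/db mice (8 weeks old) were dosed i.p. three times weekly for 12 weeks in 5% Tween-80/0.9% saline, n = 6. Kidney tissue was fixed in 3% glutaraldehyde, cut into 80 nm ultrathin sections and examined by TEM. GBM thickness was measured at 30 random locations from three sections per kidney and averaged per mouse.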

Chain of Kelch-like ECH-associated protein 1 (Homo sapiens) (Q14145 whole entry): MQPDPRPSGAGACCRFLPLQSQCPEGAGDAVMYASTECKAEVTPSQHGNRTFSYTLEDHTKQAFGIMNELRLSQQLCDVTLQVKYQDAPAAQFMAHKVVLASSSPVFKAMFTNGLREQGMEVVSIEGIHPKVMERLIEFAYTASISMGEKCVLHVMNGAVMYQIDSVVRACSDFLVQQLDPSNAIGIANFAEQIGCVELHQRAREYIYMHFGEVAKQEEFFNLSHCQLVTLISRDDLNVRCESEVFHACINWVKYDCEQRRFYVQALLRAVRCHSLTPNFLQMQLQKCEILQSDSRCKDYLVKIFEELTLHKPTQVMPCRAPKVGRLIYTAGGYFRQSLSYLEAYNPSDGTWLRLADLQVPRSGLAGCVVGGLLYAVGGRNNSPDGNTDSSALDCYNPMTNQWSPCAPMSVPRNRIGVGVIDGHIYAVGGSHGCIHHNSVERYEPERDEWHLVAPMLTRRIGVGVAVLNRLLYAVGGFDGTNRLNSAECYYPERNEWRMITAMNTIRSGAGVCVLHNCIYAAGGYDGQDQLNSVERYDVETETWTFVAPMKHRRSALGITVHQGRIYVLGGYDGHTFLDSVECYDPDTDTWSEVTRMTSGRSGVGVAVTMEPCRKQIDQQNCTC

| SMILES | inhibition [1] | Activity (Mus musculus [2]) | inhibition [3] | inhibition [4] | AUC(0-inf) [5] [ng·h/mL] | Vd [6] [L/kg] | Cmax [7] [ng/mL] | pIC50 (H9c2) | inhibition [8] | Activity (Mus musculus [9]) | Activity (Mus musculus [10]) |
| --- | --- | --- | --- | --- | --- | --- | --- | --- | --- | --- | --- |
| COC(=O)[C@@H](N)CCC(=O)Nc1ccc(COC2=C(C#N)[C@H](O)[C@]3(C)C4=CC(=O)[C@@H]5[C@@H]6CC(C)(C)CC[C@]6(C(=O)OC)CC[C@@]5(C)[C@]4(C)CC[C@H]3C2(C)C)cc1 | Active | Active | Active | Active | 531 | 35.1 | 3020 | 3.95 | Active | – | – |
| COC(=O)[C@]12CCC(C)(C)C[C@H]1[C@H]1C(=O)C=C3[C@@]4(C)C=C(C#N)C(=O)C(C)(C)[C@@H]4CC[C@@]3(C)[C@]1(C)CC2 [BARDOXOLONE METHYL] | Active | – | Active | Active | 2180 | 29.1 | 5020 | 5.28 | Active | Active | Active |
